The values below come from PMC12164861 (Drug Design, Development and Therapy, 2025).

One data set concerns albumin. The following applies: cited from earlier work.
Data set [1] is described as follows: Teicoplanin steady-state plasma trough concentration. The class given is in vivo, human. The following applies: for teicoplanin Cmin: median (interquartile range). The method in brief: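 Retrospective cohort of adult ICU patients (Jan 2018–Dec 2023) under therapeutic drug monitoring of the test compound. Venous blood was drawn just before the next dose after at least 6 doses (steady state). Total plasma concentration was measured by HPLC, linear range 3.125–100.0 µg/mL. Target was Cmin ≥ 15.0 μg/mL. Non-normal data are given as median (interquartile range), counts as rate (%).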

The conditions of data set [2]: cited from earlier work.

Turning to `CC[C@H](C)C[C@H](C)CCCCCCCCC(=O)N[C@H]1C[C@@H](O)[C@@H](NCCN)NC(=O)[C@@H]2[C@@H](O)CCN2C(=O)[C@H]([C@H](O)CCN)NC(=O)[C@H]([C@H](O)[C@@H](O)c2ccc(O)cc2)NC(=O)[C@@H]2C[C@@H](O)CN2C(=O)[C@H]([C@@H](C)O)NC1=O` [Caspofungin], the albumin binding result in the data set with albumin was “≈ 97%”.
Consider `C[C@@H](c1ncncc1F)[C@](O)(Cn1cncn1)c1ccc(F)cc1F` [voriconazole], for which the albumin binding in the data set with albumin was 58%.
Turning to Teicoplanin, the “percentage of teicoplanin Cmin >30.0 μg/mL” value stood at 15.8% in data set [1] (all values (64/404)), 20.3% in data set [1] (patients with fungal co-infection) and 12.0% in data set [1] (patients without fungal infection). For the same molecule, the “teicoplanin Cmin” value is 19.67 (12.38, 25.45) μg/mL in data set [1] (patients who did not use caspofungin); 19.74 (13.22, 26.18) μg/mL in data set [1] (patients who did not use voriconazole); 20.12 (14.67, 26.68) μg/mL in data set [1] (patients who used caspofungin); 18.48 (10.84, 24.24) μg/mL in data set [1] (patients who used voriconazole). Also, the “percentage of teicoplanin Cmin reaching the target (≥15.0 μg/mL)” value in data set [1] (year 2018 (12/50)) is reported as 24.0%; in data set [1] (year 2019 (11/18)) it was 61.1%; in data set [1] (year 2020 (26/40)) it was 65.0%; in data set [1] (year 2021 (34/49)) it was 69.4%; in data set [1] (year 2022 (66/88)), 75.0%; in data set [1] (year 2023 (123/159)) it was 77.4%. For the same molecule, in data set [2] (model-based simulations, higher-dose regimens (12 mg/kg), MIC up to 0.5 mg/L, elderly critically ill patients with pneumonia), the “probability of target attainment (PTA)” value was “at least 85%”. Also, the “probability of target attainment (PTA) of target Cmin” value in data set [2] (simulations, standard dosage regimen, critically ill patients with severe renal dysfunction (eGFR ≤30 mL/min/1.73 m²)) is 52.8%.
